TDP2 absorb: blocks human TDP2 phosphodiesterase activity | recombinant TDP2, T5PNP hydrolysis, p-nitrophenol absorbance 415 nm | inhibition, % at 12.8 µM | 0.34% of 370,000 active;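 active = inhibition above the mean of all tested compounds plus 3 SD, set per campaign, cut at about 25% in these data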
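Material: recombinant human TDP2; quantity: TDP2 enzyme at 120 nM final; medium: Tris-HCl pH 7.5 with MgCl2; compound: single concentration, 12.8 µM nominal, with 1% DMSO; incubation: 2 h enzyme incubation at 37 °C; signal: epi absorbance; measure: percent inhibition; benchmarks: high control without enzyme, low control DMSO plus TDP2; repeats: singlicate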
LEDGF integ inh: blocks HIV-1 LEDGF/p75-dependent DNA integration | TR-FRET IN-LEDGF/p75 DNA integration, Eu/Cy5 | inhibition, % at 3.7 µM | 0.64% of 370,000 active;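 active = inhibition above the screen-wide mean plus 3 SD, cut at about 13% in these data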;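 note: signal is the Cy5 over europium emission ratio at 671 and 618 nm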
UHRF1 MBD2 ctr: UHRF1 methyl-DNA binding inhibition. UHRF1 binding to methylated oligo, TR-FRET. inhibition, % at 4.4 µM. 0.75% of 370,000 active. Q96T88; in the data active = inhibition above about 21%;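 note: UHRF1 SRA domain binding a hemimethylated CpG hairpin DNA probe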
MBD2 DNA inh: MBD2-methylated oligo binding inhibition. inhibition, % at 4.4 µM. TR-FRET, MBD2 binding to methylated oligonucleotide. AID 686964. Q9UBB5. 0.31% of 370,000 active; in the data active = inhibition above about 13%
Target sequence (Q9UBB5 whole entry, looked up): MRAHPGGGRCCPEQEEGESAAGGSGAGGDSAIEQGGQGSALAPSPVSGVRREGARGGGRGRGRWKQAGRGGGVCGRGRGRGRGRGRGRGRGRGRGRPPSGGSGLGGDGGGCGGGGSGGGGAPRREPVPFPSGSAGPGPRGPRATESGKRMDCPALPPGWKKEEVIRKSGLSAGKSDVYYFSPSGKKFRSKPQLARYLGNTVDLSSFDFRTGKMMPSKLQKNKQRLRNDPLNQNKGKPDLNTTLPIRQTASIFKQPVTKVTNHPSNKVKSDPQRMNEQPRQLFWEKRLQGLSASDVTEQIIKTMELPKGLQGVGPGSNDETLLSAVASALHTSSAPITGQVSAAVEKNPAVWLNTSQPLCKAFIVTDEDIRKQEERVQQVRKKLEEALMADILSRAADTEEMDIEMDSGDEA
SIAE inh: blocks human sialic acid acetylesterase; Q9HAT2; SIAE FP-Rh probe binding, fluorescence polarization; inhibition, % at 9.66 µM; 0.69% of 370,000 active; AID 1053197;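 active = inhibition above a cutoff: mean of compounds within the control limits plus 3 SD of those, cut at about 17% in these data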
PRMT1 FP inh: inhibitors of human PRMT1; inhibition, % at 2.79 µM; 1.3% of 370,000 active; Q99873; recombinant PRMT1, activity-based probe fluorescence polarization;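 active = inhibition above about 21% made by adding two undisclosed values, limit read from the data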
Of the large screens only hits and unclear results are named; the others gave an inactive call. Rows were chosen to be rich in hits. Some 3.3% of all compounds tested hit in one or more screens of this group.

COc1ccc(CCC(=O)Nc2cccc(S(=O)(=O)N3CCCCCC3)c2)cc1	none
C[C@H]1[C@@H](c2ccccc2)OC(O)([C@H](Cc2ccccc2)NC(=O)OC(C)(C)C)CN1C (stereo not given in full)	none
Cc1cccc(NC(=O)CSc2ccc(-c3ccc4c(c3)OCO4)nn2)c1C	UHRF1 MBD2 ctr 27
COc1ccc2c(CC(=O)N3CCN(S(=O)(=O)c4cccs4)CC3)coc2c1	none
C=CCNC(=O)C1CC(=O)N(c2ccc(OCC(=O)Nc3ccccc3)cc2)C1 (stereo not given)	SIAE inh 18
Nc1ccc(C(=O)OCC(=O)Nc2cc([N+](=O)[O-])ccc2F)cc1	UHRF1 MBD2 ctr 42
CC(C)(Oc1ccc(Cl)cc1)C(=O)Nc1ncccn1	UHRF1 MBD2 ctr 22
O=C(CCc1ccccc1)N[C@H]1[C@@H](OC(=O)c2ccco2)CCC[C@]12C(=O)N(Cc1ccccc1)c1ccccc12	none
Cc1nn(C(C)C(=O)NC2C(=O)N3C(C(=O)O)=C(CSc4nnnn4C)CSC23)cc1Cl (stereo not given)	PRMT1 FP inh 24
Cc1noc(C)c1S(=O)(=O)Nc1ccc(C(=O)NC2CCCCCC2)cc1	UHRF1 MBD2 ctr 21
CC(C)C[C@H]1CN(CCCC[C@@H]2CNC(=O)C(=O)N2CC2CCCCC2)C(=O)C(=O)N1CCc1ccccc1	UHRF1 MBD2 ctr 21
CCOC(=O)CSc1ncnc2c1nnn2-c1ccc(F)cc1	none
COc1ccc(-c2c3c([nH]c(=S)c2C#N)CCC3)cc1	PRMT1 FP inh 23
Cc1c(NC(=O)/C(C#N)=C/c2ccc(-c3ccc(Cl)cc3)o2)c(=O)n(-c2ccccc2)n1C	UHRF1 MBD2 ctr 21.7
COc1cccc(CN2CCC(C(=O)Nc3ccc(-c4cccc(C)c4)cc3)CC2)c1O	UHRF1 MBD2 ctr 71
CCNS(=O)(=O)c1ccc(NC(=O)Nc2ccccc2OC)cc1	UHRF1 MBD2 ctr 23
CC(C)CNC(=O)C(=O)NC1CCCC1	UHRF1 MBD2 ctr 21
CC(=O)Nc1cccc(-c2nc3ccccc3o2)c1	none
Cc1ccc2nc3sc(C(=O)N4CCN(C)CC4)cc3cc2c1	none
COc1ccc(CNC(=O)CSc2nc3ccccc3n2C(C)=O)cc1	UHRF1 MBD2 ctr 24
COC(=O)C1=NNC2C(=O)N(c3ccc(C)cc3)C(=O)C12 (stereo not given)	none
c1ccc(OCCNc2ccn3nc(-c4ccco4)cc3n2)cc1	PRMT1 FP inh 21.5
COc1ccccc1OCC(=O)Nc1cc(S(=O)(=O)N2CCCCC2)ccc1N1CCCCC1	UHRF1 MBD2 ctr 27.2
O=C(Nc1ccc(F)cc1)OCCCN1C(=O)CCC12CCCCC2	none
CCOC(=O)C1CCCN(S(=O)(=O)c2ccc(NC(C)=O)cc2)C1 (stereo not given)	none
COc1cc(/C=C2\SC(=S)N(CC(=O)O)C2=O)ccc1OS(=O)(=O)c1ccc(C)cc1	UHRF1 MBD2 ctr 26
CC(=O)OCC1=C(C(=O)O)N2C(=O)C(NC(=O)c3ccc(F)cc3)C2SC1 (stereo not given)	PRMT1 FP inh 24
Cc1cnc(C(=O)N2CCc3c([nH]c4ccccc34)C2c2ccc(F)cc2)cn1 (stereo not given)	UHRF1 MBD2 ctr 21
Cc1nc2cc(NS(=O)(=O)c3cccc4cccnc34)ccc2s1	none
COc1ccc(NC(=O)CN2CCN(c3ccccc3Cl)CC2)cc1	none
CC(C)C[C@@H](CN1CCC[C@@H]1CN1C(=O)C(=O)NC[C@@H]1Cc1ccccc1)N1C[C@H](Cc2ccccc2)N(CC2CCCCCC2)C(=O)C1=O	none
COC(=O)c1cc(S(=O)(=O)N2CCN(c3ccccc3Cl)CC2)cn1C	none
Oc1cc(-n2cccn2)c(O)cc1-n1cccn1	PRMT1 FP inh 57
COc1cc(/C=C(\C#N)C(=O)NCC2CCCO2)ccc1OCC(=O)O (stereo not given)	none
Cc1cccc(-n2nc3c(c2NC(=O)c2ccco2)CS(=O)C3)c1C (stereo not given)	none
CCOc1cc(CNc2ccc3cn[nH]c3c2)ccc1OC	TDP2 absorb 30
Cc1ccc(C(=O)Nc2ccc(C(=O)O)cc2NC(=O)c2ccc(C)cc2)cc1	LEDGF integ inh 27

Screens (PubChem)
